Results as given in ChEMBL document CHEMBL5653612, “Catalytic site remodelling of the DOT1L methyltransferase by selective inhibitors” (Nat Commun, 2012).
pIC50, pKd: −log10 of the molar value. Values belong to the molecule of their own block, whether it stands above or below them. Active and inactive are the calls of the source. No cut-off for these calls is given here.

Legend:
[1] = molecular target: Sodium-dependent noradrenaline transporter (Homo sapiens) (UniProt P23975); experiment: Inhibition of human norepinephrine transporter at 1 uM relative to control
[2] = system: MOLM-13; experiment: Inhibition of HOXA9 level in human MOLM-13 cells at 1 uM measured after 7 days by SYBR green staining based PCR analysis; assay type: functional, cell-based; conditions: time 7.0 day
How it was run: (§1)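 RNA was extracted with Qiazol and reverse-transcribed. SYBR green qPCR used gene-specific primer pairs for HOXA9 and Meis1.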

[3] = molecular target: Alpha-2A adrenergic receptor (Homo sapiens) (UniProt P08913); experiment: Inhibition of human Adrenergic alpha 2A receptor at 1 uM relative to control
[4] = molecular target: D(1A) dopamine receptor (Homo sapiens) (UniProt P21728); experiment: Inhibition of human dopamine D1 receptor at 1 uM relative to control
[5] = Apparent permeability across basolateral to apical side in human Caco-2 cells at 10 uM incubated for 90 mins at pH 7.4 by LC/MS analysis; assay type: ADME, cell-based; conditions: Caco-2, pH 7.4
[6] = system: MOLM-13; experiment: Downregulation of H3K79me2 in human MOLM-13 cells measured for 3 to 7 days by immuno blot analysis; assay type: functional, cell-based; conditions: dose 1.0 µM, time 3-7 day
How it was run: (§2)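 Exponentially growing Molm13 cells were plated at 2 × 10^5 per well in 2 ml and exposed to 1 μM compound or DMSO for the indicated times. Extracted histones (3 μg) were run on 10% Bis-Tris gels and transferred to nitrocellulose. Blots were probed with primary antibody (1:1000 in 5% milk/TBS-T), then anti-rabbit secondary, with chemiluminescent detection.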

[7] = molecular target: Glutamate NMDA receptor (Rattus norvegicus) (UniProt P35439+Q00959+Q00960+Q00961+Q62645+Q8VHN2+Q9R1M7); experiment: Inhibition of rat NMDA glutamate receptor at 1 uM relative to control; assay type: protein-complex assay
[8] = molecular target: Alpha-1A adrenergic receptor (Rattus norvegicus) (UniProt P43140); experiment: Inhibition of rat Adrenergic alpha 1A receptor at 1 uM relative to control
[9] = molecular target: Prostaglandin E2 receptor EP4 subtype (Homo sapiens) (UniProt P35408); experiment: Inhibition of human EP4 receptor at 1 uM relative to control
[10] = molecular target: Histone-lysine N-methyltransferase SUV39H2 (Homo sapiens) (UniProt Q9H5I1); experiment: Inhibition of SUV39H2 (unknown origin) using H3 1-25 peptide in presence of SAM
How it was run: (§3)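 Radiometric methyltransferase panel in which 3H-SAM, at or below each enzyme's Km, methylates biotinylated peptide substrates. They were quenched with 7.5 M guanidine-HCl, diluted, captured on streptavidin flash plates for 1 h, and counted by scintillation.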

[11] = molecular target: T1, Histone-lysine N-methyltransferase, H3 lysine-79 specific (Homo sapiens, UniProt Q8TEK3); experiment: Binding affinity to recombinant N-terminal DOT1L (1 to 420 residues) (unknown origin) expressed in Escherichia coli (DE3) assessed as dissociation constant by surface plasmon resonance assay
[12] = molecular target: Histone-lysine N-methyltransferase EHMT2 (Homo sapiens) (UniProt Q96KQ7); experiment: Inhibition of G9a (unknown origin) using H3 1-25 peptide in presence of SAM; how it was run: as §3
[13] = molecular target: Cannabinoid receptor 1 (Homo sapiens) (UniProt P21554); experiment: Inhibition of human CB1R at 1 uM relative to control
[14] = species: Rattus norvegicus; experiment: Inhibition of rat central GABAA receptor at 1 uM by muscimol radioligand binding assay relative to control
[15] = cells; conditions: Homo sapiens, A-431
[16] = molecular target: Mu-type opioid receptor (Homo sapiens) (UniProt P35372); experiment: Inhibition of human MOP receptor at 1 uM relative to control
[17] = species: Homo sapiens; experiment: Inhibition of PRC2 (unknown origin) using H3 21-44 peptide in presence of SAM; how it was run: as §3
[18] = system: Cord blood cell; experiment: Cytotoxicity against human Cord blood cell habouring TLS-ERG fusion protein assessed as reduction in cell viability at 1 to 5 uM incubated for 14 days by resazurin dye based […] assay; assay type: functional; conditions: dose 1-5 µM, time 14.0 day
How it was run: (§4)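 Transformed human cord blood cells were cultured with DMSO or inhibitor at 1 and 5 μM for 14 days. Resazurin (0.1 mg ml−1) was added for 4 h and resorufin fluorescence was read. Data are from at least two independent experiments, each with three repeats, shown as s.e. of the mean.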

[19] = molecular target: Beta-1 adrenergic receptor (Homo sapiens) (UniProt P08588); experiment: Inhibition of human Adrenergic beta1 receptor at 1 uM relative to control
[20] = molecular target: Histone-lysine N-methyltransferase SETD7 (Homo sapiens) (UniProt Q8WTS6); experiment: Inhibition of SETD7 (unknown origin) using H3 1-25 peptide in presence of SAM; how it was run: as §3
[21] = molecular target: T1, Histone-lysine N-methyltransferase, H3 lysine-79 specific; experiment: Binding affinity to recombinant N-terminal DOT1L (1 to 420 residues) (unknown origin) expressed in Escherichia coli (DE3) assessed as dissociation constant by SPR analysis
[22] = molecular target: Muscarinic acetylcholine receptor M3 (Homo sapiens) (UniProt P20309); experiment: Inhibition of human muscarinic acetylcholine M3 receptor at 1 uM relative to control
[23] = system: MV4-11; experiment: Downregulation of H3K79me2 in human MV4-11 cells habouring MLL/AF4 fusion protein measured upto 48 hrs by immuno blot analysis; assay type: functional, cell-based
[24] = Apparent permeability across apical to basolateral side in human Caco-2 cells at 10 uM incubated for 90 mins at pH 7.4 by LC/MS analysis; assay type: ADME, cell-based; conditions: Caco-2, pH 7.4
[25] = species: Rattus norvegicus; experiment: Inhibition of rat central imidazoline receptor 2 at 1 uM relative to control
[26] = system: MOLM-13; experiment: Downregulation of H3K79me2 in human MOLM-13 cells at 1 uM by immuno blot analysis; assay type: functional, cell-based; conditions: time 3-7 day, TDE = time-dependent effect; how it was run: as §2
[27] = species: Homo sapiens; experiment: Inhibition of human nicotinic acetylcholine alpha at 1 uM relative to control
[28] = system: MOLM-13; experiment: Inhibition of Meis1 level in human MOLM-13 cells at 1 uM measured after 7 days by SYBR green staining based PCR analysis; assay type: functional, cell-based; conditions: time 7.0 day; how it was run: as §1
[29] = molecular target: N-lysine methyltransferase KMT5A (Homo sapiens) (UniProt Q9NQR1); experiment: Inhibition of SETD8 (unknown origin) using […] in presence of SAM; how it was run: as §3
[30] = molecular target: DNA (cytosine-5)-methyltransferase 1 (Homo sapiens) (UniProt P26358); experiment: Inhibition of DNMT1 (unknown origin) using ds-DNA peptide in presence of SAM; how it was run: as §3
[31] = species: Rattus norvegicus; experiment: Inhibition of rat central GABAA receptor at 1 uM by flunitrazepam radioligand binding assay relative to control
[32] = molecular target: 5-hydroxytryptamine receptor 2B (Homo sapiens) (UniProt P41595); experiment: Inhibition of human 5HT2B receptor at 1 uM relative to control
[33] = species: Rattus norvegicus; experiment: Inhibition of rat Calcium 2 channel L, dihydropyridine site at 1 uM relative to control
[34] = molecular target: Alpha-1B adrenergic receptor (Rattus norvegicus) (UniProt P15823); experiment: Inhibition of rat Adrenergic alpha 1B receptor at 1 uM relative to control
[35] = molecular target: Adenosine receptor A1 (Homo sapiens) (UniProt P30542); experiment: Inhibition of human Adenosine A1 receptor at 1 uM relative to control
[36] = molecular target: Histone-lysine N-methyltransferase KMT5B (Homo sapiens) (UniProt Q4FZB7); experiment: Inhibition of […] (unknown origin) using H4 K20Me1 peptide in presence of SAM; how it was run: as §3
[37] = molecular target: Sigma non-opioid intracellular receptor 1 (Homo sapiens) (UniProt Q99720); experiment: Inhibition of human sigma 1 receptor at 1 uM relative to control
[38] = molecular target: hERG (KCNH2) (Homo sapiens, UniProt Q12809); experiment: Inhibition of human ERG at 1 uM relative to control; assay type: toxicity
[39] = molecular target: Histamine H1 receptor (Homo sapiens) (UniProt P35367); experiment: Inhibition of human histamine H1 receptor at 1 uM relative to control
[40] = molecular target: Protein arginine N-methyltransferase 5 (Homo sapiens, UniProt O14744); experiment: Inhibition of PRMT5 (unknown origin) using H4 1-24 peptide in presence of SAM; how it was run: as §3
[41] = molecular target: Histone-lysine N-methyltransferase 2A (Homo sapiens) (UniProt Q03164); experiment: Inhibition of MLL (unknown origin) using H3 1-25 peptide in presence of SAM; how it was run: as §3
[42] = cells; conditions: Homo sapiens, MCF-10A
[43] = molecular target: Muscarinic acetylcholine receptor M2 (Homo sapiens) (UniProt P08172); experiment: Inhibition of human muscarinic acetylcholine M2 receptor at 1 uM relative to control
[44] = molecular target: Histone-lysine N-methyltransferase SETDB1 (Homo sapiens) (UniProt Q15047); experiment: Inhibition of SETDB1 (unknown origin) using H3 1-25 peptide in presence of SAM; how it was run: as §3
[45] = system: Cord blood cell; experiment: Cytotoxicity against human Cord blood cell habouring MIL-AF9 fusion protein assessed as reduction in cell viability at 1 to 5 uM incubated for 14 days by resazurin dye based […] assay; assay type: functional; conditions: dose 1-5 µM, time 14.0 day; how it was run: as §4
[46] = molecular target: Histone-lysine N-methyltransferase EHMT1 (Homo sapiens) (UniProt Q9H9B1); experiment: Inhibition of EHMT1 (unknown origin) using H3 1-25 peptide in presence of SAM; how it was run: as §3
[47] = species: Homo sapiens; experiment: Inhibition of human nicotinic acetylcholine at 1 uM relative to control
[48] = molecular target: Protein arginine N-methyltransferase 3 (Homo sapiens) (UniProt O60678); experiment: Inhibition of PRMT3 (unknown origin) using H3 1-24 peptide in presence of SAM; how it was run: as §3
[49] = molecular target: Adenosine receptor A2a (Homo sapiens) (UniProt P29274); experiment: Inhibition of human Adenosine 2A receptor at 1 uM relative to control
[50] = molecular target: Histone-lysine N-methyltransferase KMT5C (Homo sapiens) (UniProt Q86Y97); experiment: Inhibition of SUV420H2 (unknown origin) using H4 K20Me1 peptide in presence of SAM; how it was run: as §3
[51] = molecular target: Beta-2 adrenergic receptor (Homo sapiens) (UniProt P07550); experiment: Inhibition of human Adrenergic beta 2 receptor at 1 uM relative to control
[52] = molecular target: D(2) dopamine receptor (Homo sapiens) (UniProt P14416); experiment: Inhibition of human dopamine D2s receptor at 1 uM relative to control
[53] = molecular target: T1, Histone-lysine N-methyltransferase, H3 lysine-79 specific; experiment: Inhibition of recombinant N-terminal DOT1L (1 to 420 residues) (unknown origin) expressed in Escherichia coli (DE3) using [3H]-SAM as substrate preincubated for 30 mins followed by substrate addition and measured after 2 hrs by Topcount reader analysis; conditions: read-out: IC50

T1 sequence (Q8TEK3 whole entry, the tested form may be a part): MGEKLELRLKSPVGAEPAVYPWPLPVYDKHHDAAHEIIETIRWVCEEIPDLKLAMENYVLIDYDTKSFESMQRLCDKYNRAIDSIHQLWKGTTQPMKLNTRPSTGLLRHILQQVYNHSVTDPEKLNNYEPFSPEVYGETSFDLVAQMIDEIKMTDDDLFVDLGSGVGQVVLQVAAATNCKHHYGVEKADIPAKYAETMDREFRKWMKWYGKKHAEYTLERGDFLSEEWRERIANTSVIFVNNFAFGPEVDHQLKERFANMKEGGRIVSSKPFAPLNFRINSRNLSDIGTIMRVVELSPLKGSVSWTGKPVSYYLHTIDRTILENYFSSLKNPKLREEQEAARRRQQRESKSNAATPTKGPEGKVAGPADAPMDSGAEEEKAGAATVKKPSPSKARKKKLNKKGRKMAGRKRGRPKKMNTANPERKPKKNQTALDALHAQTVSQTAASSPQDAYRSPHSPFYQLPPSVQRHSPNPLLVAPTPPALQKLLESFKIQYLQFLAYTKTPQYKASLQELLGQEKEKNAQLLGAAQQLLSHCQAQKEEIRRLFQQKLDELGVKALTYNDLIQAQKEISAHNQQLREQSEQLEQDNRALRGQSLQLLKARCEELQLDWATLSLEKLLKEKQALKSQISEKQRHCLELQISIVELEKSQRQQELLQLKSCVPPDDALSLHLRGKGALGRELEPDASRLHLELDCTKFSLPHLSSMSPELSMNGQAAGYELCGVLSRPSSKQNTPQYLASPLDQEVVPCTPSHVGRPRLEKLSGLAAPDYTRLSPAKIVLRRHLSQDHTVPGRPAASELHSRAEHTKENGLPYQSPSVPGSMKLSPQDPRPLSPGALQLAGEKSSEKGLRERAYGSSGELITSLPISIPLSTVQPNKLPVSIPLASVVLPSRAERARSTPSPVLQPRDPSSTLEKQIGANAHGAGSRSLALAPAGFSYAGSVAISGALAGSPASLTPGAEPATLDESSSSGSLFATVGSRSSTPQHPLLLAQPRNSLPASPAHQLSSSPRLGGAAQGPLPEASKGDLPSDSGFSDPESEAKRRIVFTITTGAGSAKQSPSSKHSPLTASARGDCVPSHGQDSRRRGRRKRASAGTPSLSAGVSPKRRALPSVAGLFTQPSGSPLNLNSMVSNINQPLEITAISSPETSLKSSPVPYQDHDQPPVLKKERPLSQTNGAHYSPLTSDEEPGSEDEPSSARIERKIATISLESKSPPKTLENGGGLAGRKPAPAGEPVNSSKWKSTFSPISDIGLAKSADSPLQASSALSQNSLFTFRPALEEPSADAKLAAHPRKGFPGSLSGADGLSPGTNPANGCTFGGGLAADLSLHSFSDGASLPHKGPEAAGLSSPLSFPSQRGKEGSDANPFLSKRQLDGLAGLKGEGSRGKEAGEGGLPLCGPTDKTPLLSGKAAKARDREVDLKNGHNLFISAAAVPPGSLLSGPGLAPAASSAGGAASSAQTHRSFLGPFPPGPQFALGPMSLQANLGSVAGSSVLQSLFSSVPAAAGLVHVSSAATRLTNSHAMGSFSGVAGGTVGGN
D(2) dopamine receptor (Homo sapiens), sequence (P14416 whole entry, the tested form may be a part): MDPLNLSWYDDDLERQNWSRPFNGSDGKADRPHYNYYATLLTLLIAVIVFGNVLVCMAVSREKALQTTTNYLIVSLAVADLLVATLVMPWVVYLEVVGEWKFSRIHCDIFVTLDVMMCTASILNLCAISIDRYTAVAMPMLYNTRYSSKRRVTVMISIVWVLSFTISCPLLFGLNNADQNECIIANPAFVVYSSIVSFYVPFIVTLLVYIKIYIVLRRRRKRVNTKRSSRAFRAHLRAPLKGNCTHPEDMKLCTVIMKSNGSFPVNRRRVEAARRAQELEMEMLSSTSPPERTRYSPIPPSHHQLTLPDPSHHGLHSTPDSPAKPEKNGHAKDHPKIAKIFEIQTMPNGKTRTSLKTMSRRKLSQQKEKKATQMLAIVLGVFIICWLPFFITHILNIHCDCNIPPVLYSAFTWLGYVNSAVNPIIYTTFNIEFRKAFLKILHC
Prostaglandin E2 receptor EP4 subtype (Homo sapiens), sequence (P35408 whole entry): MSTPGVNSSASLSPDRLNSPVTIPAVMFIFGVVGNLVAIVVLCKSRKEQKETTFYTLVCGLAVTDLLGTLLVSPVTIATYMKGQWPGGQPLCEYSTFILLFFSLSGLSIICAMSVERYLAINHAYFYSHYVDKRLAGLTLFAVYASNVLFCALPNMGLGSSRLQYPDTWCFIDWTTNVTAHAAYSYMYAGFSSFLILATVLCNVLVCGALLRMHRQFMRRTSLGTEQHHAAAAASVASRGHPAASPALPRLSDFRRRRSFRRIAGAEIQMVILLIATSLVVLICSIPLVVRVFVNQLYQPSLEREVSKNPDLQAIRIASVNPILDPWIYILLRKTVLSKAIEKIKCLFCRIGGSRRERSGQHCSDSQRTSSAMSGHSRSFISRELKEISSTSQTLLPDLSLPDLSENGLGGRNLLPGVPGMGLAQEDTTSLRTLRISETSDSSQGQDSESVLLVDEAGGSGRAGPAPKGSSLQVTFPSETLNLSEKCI
Alpha-1B adrenergic receptor (Rattus norvegicus), sequence (P15823 whole entry): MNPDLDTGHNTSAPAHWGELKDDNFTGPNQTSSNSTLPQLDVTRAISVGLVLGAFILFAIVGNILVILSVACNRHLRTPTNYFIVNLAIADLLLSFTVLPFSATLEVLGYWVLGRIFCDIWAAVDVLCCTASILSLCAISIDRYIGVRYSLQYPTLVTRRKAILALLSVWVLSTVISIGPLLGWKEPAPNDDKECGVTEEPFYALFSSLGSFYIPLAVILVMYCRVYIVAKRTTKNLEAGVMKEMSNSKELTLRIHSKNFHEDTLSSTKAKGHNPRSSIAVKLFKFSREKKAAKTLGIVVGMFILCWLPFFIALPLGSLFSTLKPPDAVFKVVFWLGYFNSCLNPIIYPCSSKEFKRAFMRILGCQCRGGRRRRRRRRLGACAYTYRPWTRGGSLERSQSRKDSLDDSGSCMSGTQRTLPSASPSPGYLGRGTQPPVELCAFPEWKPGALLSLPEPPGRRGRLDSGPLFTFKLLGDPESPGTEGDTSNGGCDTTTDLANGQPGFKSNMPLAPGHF
N-lysine methyltransferase KMT5A (Homo sapiens), sequence (Q9NQR1 whole entry): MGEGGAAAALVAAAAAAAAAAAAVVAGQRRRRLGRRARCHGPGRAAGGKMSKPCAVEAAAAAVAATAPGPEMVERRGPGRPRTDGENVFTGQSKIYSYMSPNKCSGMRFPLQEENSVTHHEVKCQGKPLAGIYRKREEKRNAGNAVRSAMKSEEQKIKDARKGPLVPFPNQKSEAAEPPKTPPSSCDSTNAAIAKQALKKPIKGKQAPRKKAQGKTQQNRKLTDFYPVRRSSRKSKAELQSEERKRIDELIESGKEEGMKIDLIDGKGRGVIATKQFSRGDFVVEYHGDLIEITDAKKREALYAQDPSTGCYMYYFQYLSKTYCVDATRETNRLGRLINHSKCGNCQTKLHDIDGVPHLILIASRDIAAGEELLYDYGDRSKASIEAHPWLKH
Mu-type opioid receptor (Homo sapiens), sequence (P35372 whole entry): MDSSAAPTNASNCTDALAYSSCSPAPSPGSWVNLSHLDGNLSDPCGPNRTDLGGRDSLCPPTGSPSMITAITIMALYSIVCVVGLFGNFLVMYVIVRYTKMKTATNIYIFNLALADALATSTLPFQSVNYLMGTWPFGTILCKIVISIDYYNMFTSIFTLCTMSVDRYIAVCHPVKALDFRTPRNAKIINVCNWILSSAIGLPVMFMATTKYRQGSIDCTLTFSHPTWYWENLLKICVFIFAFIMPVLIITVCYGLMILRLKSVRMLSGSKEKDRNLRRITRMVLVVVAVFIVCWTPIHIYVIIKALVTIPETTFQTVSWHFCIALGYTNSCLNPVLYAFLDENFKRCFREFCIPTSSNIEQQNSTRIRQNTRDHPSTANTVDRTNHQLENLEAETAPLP
Sigma non-opioid intracellular receptor 1 (Homo sapiens), sequence (Q99720 whole entry): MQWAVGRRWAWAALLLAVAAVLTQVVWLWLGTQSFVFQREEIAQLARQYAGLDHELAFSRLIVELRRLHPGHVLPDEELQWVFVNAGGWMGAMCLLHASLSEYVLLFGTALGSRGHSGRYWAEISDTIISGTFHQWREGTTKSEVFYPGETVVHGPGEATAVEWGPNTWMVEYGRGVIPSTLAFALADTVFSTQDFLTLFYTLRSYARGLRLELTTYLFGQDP
Protein arginine N-methyltransferase 5, sequence (O14744 whole entry): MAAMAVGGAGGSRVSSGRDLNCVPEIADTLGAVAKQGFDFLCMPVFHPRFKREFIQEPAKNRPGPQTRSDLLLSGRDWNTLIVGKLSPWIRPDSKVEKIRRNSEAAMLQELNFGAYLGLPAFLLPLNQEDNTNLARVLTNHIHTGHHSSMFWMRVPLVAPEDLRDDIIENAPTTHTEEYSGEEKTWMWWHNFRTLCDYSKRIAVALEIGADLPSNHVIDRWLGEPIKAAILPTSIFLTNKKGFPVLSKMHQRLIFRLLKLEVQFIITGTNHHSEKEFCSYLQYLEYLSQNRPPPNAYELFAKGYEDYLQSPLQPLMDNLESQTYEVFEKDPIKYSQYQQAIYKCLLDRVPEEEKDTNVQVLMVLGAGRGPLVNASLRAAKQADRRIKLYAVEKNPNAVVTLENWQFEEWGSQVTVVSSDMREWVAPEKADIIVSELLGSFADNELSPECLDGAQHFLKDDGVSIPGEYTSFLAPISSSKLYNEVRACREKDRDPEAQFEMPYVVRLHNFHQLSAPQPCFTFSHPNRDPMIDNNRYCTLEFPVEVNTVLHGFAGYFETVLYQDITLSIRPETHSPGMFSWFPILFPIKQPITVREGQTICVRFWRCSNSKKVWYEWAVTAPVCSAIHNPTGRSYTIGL
Adenosine receptor A1 (Homo sapiens), sequence (P30542 whole entry): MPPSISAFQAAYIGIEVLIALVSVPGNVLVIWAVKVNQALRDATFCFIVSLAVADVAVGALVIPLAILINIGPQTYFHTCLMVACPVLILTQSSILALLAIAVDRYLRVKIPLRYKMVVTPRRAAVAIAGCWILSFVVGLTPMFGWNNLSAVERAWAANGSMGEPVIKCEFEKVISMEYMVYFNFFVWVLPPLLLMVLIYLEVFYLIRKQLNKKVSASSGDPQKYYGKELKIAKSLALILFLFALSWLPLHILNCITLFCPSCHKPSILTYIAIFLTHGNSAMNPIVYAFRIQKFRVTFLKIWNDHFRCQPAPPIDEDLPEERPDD

SMILES: CC(C)N(CCCNC(=O)Nc1ccc(C(C)(C)C)cc1)C[C@H]1O[C@@H](n2cc(Br)c3c(N)ncnc32)[C@H](O)[C@@H]1O
- inhibition [1]: 13%
- inhibition [2]: Active
- inhibition [3]: 7%
- inhibition [4]: 7%
- Papp B→A at 1.5 h, 10 µM [5]: 10.6 ×10⁻⁶ cm/s
- Activity [6]: Dose-Dependent Effect
- inhibition [7]: 0%
- inhibition [8]: 22%
- inhibition [9]: -5%
- inhibition [10]: inactive
- pKd [11]: 10.22
- inhibition [12]: inactive
- inhibition [13]: 5%
- inhibition [14]: 19%
- pIC50 [15]: 8.58
- inhibition [16]: -3%
- inhibition [17]: inactive
- Activity [18]: inactive
- inhibition [19]: -1%
- inhibition [20]: inactive
- pKd [21]: 10.25
- inhibition [22]: 19%
- Activity [23]: Active
- Papp A→B at 1.5 h, 10 µM [24]: 5.7 ×10⁻⁶ cm/s
- inhibition [25]: 10%
- Activity [26]: Tde
- inhibition [27]: -1%
- inhibition [28]: Active
- inhibition [29]: inactive
- inhibition [30]: inactive
- inhibition [31]: 8%
- inhibition [32]: 8%
- inhibition [33]: 2%
- inhibition [34]: 17%
- inhibition [35]: -4%
- inhibition [36]: inactive
- inhibition [37]: -10%
- inhibition at 1 µM [38]: -15%
- inhibition [39]: -1%
- inhibition [40]: inactive
- inhibition [41]: inactive
- pIC50 [42]: 8.06
- inhibition [43]: 7%
- inhibition [44]: inactive
- Activity [45]: Active
- inhibition [46]: inactive
- inhibition [47]: 13%
- inhibition [48]: inactive
- inhibition [49]: 0%
- inhibition [50]: inactive
- inhibition [51]: -1%
- inhibition [52]: -3%

SMILES: C[C@H]1O[C@@H](O[C@H]2[C@@H](O)C[C@H](O[C@H]3[C@@H](O)C[C@H](O[C@H]4CC[C@@]5(C)[C@H](CC[C@@H]6[C@@H]5C[C@@H](O)[C@]5(C)[C@@H](C7=CC(=O)OC7)CC[C@]65O)C4)O[C@@H]3C)O[C@@H]2C)C[C@H](O)[C@@H]1O [DIGOXIN]
- Papp B→A at 1.5 h, 10 µM [5]: 13.2 ×10⁻⁶ cm/s
- Papp A→B at 1.5 h, 10 µM [24]: 0.4 ×10⁻⁶ cm/s

SMILES: CC(C)N(CCCNC(=O)Nc1ccc(C(C)(C)C)cc1)C[C@H]1O[C@@H](n2cnc3c(N)ncnc32)[C@H](O)[C@@H]1O
- Activity [23]: Active

- pIC50 [53]: 8.44
- pKd [11]: 8.47
- pKd [21]: 8.47
SMILES: CC(C)(C)c1ccc(NC(=O)NCCCNC[C@H]2O[C@@H](n3cc(Br)c4c(N)ncnc43)[C@H](O)[C@@H]2O)cc1
- Activity [23]: Active
